# Data from ChEMBL document CHEMBL1142519, “Synthesis and antiprotozoal activity of cationic 2-phenylbenzofurans” (J Med Chem, 2008).
# Calls of active or inactive are those of the source. The rule behind the calls is not given here.
# Tests used:
# L6 = test: Cytotoxicity against rat L6 cells; format: cell-based
# Procedure, shortened: (§1)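 IC50 values in µM, each the average of duplicate determinations. Parasites were T. b. rhodesiense STIB900 and axenic amastigotes of L. donovani MHOM/SD/62/1S-CL2D. Cytotoxicity was run on rat L6 myoblast cells.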
# [1] = system: Trypanosoma brucei rhodesiense; test: Antitrypanosomal activity against Trypanosoma brucei rhodesiense STIB 900 bloodstream trypomastigotes; format: functional, organism-based; procedure, shortened: as §1
# [2] = Selectivity index, ratio of IC50 for rat L6 cells to IC50 for Trypanosoma brucei rhodesiense STIB 900; format: toxicity, cell-based; settings: read-out: Ratio IC50
# Procedure, shortened: (§2)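 Ratio of the L6 rat myoblast cytotoxicity IC50 to the IC50 against the parasite named in the line. Each IC50 is the average of duplicate determinations.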
# Plasmodium falciparum = test: Antiplasmodial activity against chloroquine-resistant Plasmodium falciparum K1; format: functional, organism-based
# Procedure, shortened: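 In vitro IC50 against chloroquine-resistant P. falciparum K1, reported as the average of duplicate determinations.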
# [3] = Selectivity index, ratio of IC50 for rat L6 cells to IC50 for chloroquine-resistant Plasmodium falciparum K1; format: toxicity, cell-based; settings: read-out: Ratio IC50; procedure, shortened: as §2
# Leishmania donovani = test: Antileishmanial activity against Leishmania donovani MHOM/SD/62/1S-CL2D axenic amastigotes; format: functional, organism-based; procedure, shortened: as §1
# [4] = Selectivity index, ratio of IC50 for rat L6 cells to IC50 for Leishmania donovani MHOM/SD/62/1S-CL2D; format: toxicity, cell-based; settings: read-out: Ratio IC50; procedure, shortened: as §2
# [5] = system: Trypanosoma brucei rhodesiense; test: Antitrypanosomal activity against Trypanosoma brucei rhodesiense STIB 900 infected acute mouse model assessed as survival time at 5 mg/kg, ip administered daily for 4 days; format: functional; settings: route intraperitoneal
# Procedure, shortened: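 STIB900 acute mouse model of T. b. rhodesiense infection, with intraperitoneal dosing. Read-out is the average days of survival of treated mice. Cures are counted as mice that survive and stay parasite-free for 60 days.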
# [6] = system: Trypanosoma brucei rhodesiense; test: Antitrypanosomal activity against Trypanosoma brucei rhodesiense STIB 900 infected acute mouse model assessed as cured mouse at 5 mg/kg, ip daily for 4 days; format: functional, organism-based; design: dose 5 mg/kg
# Procedure, shortened: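 STIB900 acute mouse model of trypanosomiasis with intraperitoneal dosing. The regimens were daily for 4 days at 20, 5 or 1 mg/kg, or a single 10 mg/kg dose. A cure is a mouse that survives and is parasite-free for 60 days. Average days of survival are also recorded.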
SMILES,IC50 (L6) [µM],IC50 [1] [nM],selectivity ratio [2],IC50 (Plasmodium falciparum) [nM],selectivity ratio [3],IC50 (Leishmania donovani) [µM],selectivity ratio [4],Survival [5] [days],Activity [6]
COc1cc(C(=N)NC(C)C)cc2cc(-c3ccc(C(=N)NC(C)C)cc3)oc12,> 190,90,> 2110,48,> 3960,15,> 12,–,–
CC(C)NC(=N)c1ccc(O)c(-c2cc3cc(C(=N)NC(C)C)ccc3o2)c1,> 180,1000,> 179,516,> 349,40,> 5,–,–
COc1ccc(C2=NCCN2)cc1-c1cc2ccc(C3=NCCN3)cc2o1,11.1,17,653,74,150,34,0.3,25,inactive
CC(C)NC(=N)c1cccc(-c2cc3cc(C(=N)NC(C)C)ccc3o2)c1,> 199,473,> 421,331,> 601,13,> 15,–,–
COc1cc(C(=N)NC(C)C)ccc1-c1cc2cc(C(=N)NC(C)C)ccc2o1,98.1,74,1330,20,4900,1.5,67,>39,inactive
Oc1cc(C2=NCCN2)ccc1-c1cc2ccc(C3=NCCN3)cc2o1,> 193,11,> 17500,98,> 1970,13,> 15,23,inactive
CC(C)NC(=N)c1ccc(O)c(-c2cc3ccc(C(=N)NC(C)C)cc3o2)c1,> 187,5100,> 37,636,> 294,> 100,–,–,–
COc1ccc(C2=NCCN2)cc1-c1cc2cc(C3=NCCN3)ccc2o1,30.8,27,1140,65,474,> 50,< 0.6,8.5,inactive
c1ccc2[nH]c(-c3ccc(-c4cc5cc(-c6nc7ccccc7[nH]6)ccc5o4)cc3)nc2c1,6.7,249,27,31,216,> 100,0.1,5.5,inactive
COc1cc(C2=NCCN2)ccc1-c1cc2cc(C3=NCCN3)ccc2o1,7.4,247,30,31,239,60,0.1,–,–
N=C(N)c1cccc(-c2cc3cc(C(=N)N)ccc3o2)c1,21.2,24,883,19,1120,5.8,4,–,–
COc1cc(C(=N)N)ccc1-c1cc2cc(C(=N)N)ccc2o1,157,3,52300,3,52300,2,80,>47,–
CC(C)NC(=N)c1ccc(-c2cc3ccc(C(=N)NC(C)C)cc3o2)cc1,> 199,148,> 1340,15,> 13300,12,> 17,>38.5,–
c1cc(-c2cc3ccc(C4=NCCN4)cc3o2)ccc1C1=NCCN1,4.5,319,14,109,41,> 50,< 0.1,–,–
c1cc(C2=NCCN2)cc(-c2cc3cc(C4=NCCN4)ccc3o2)c1,33.9,78,435,76,446,24,1.5,–,–
CC(C)NC(=N)c1cccc(-c2cc3ccc(C(=N)NC(C)C)cc3o2)c1,> 200,534,> 375,59,> 3390,24,> 8,–,–
c1ccc2[nH]c(-c3ccc(-c4cc5cc(C6=NCCN6)ccc5o4)cc3)nc2c1,59.3,228,260,61,972,> 100,< 0.6,–,–
